Where “and” joins values, the source holds several entries; their conditions need not be identical. Equal entries are not always repeated. Where two headings read alike, the source gives them in different places. Marks after values point to notes of the source that are not given here.
What was measured:
cleaved caspase 3 = assay: Active cleaved caspase 3 activity in HepG2, colorimetric kit; type: cell-based, human; details: HepG2, IC50 concentration, 12 h
[1] = test system: p38 mitogen-activated protein kinase (MAPK); assay: MAPK concentration in HepG2 cells, sandwich ELISA; type: cell-based, human; details: HepG2, IC50 concentration, 8 hours
p53 = assay: qRT-PCR expression of p53 in HepG2; type: cell-based, human; details: HepG2, 8 h incubation at IC50 concentration, mean ± SEM
[2] = test system: topoisomerase II (Topo II); assay: Topo II concentration in HepG2 cells, sandwich ELISA; type: cell-based, human; details: HepG2, IC50 concentration, 8 hours
MCF7 cells = assay: MTT anti-proliferative assay, MCF7; type: cell-based, human; details: MCF7, 48 h, read-out: IC50 MCF7
Outline: (§1)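 HepG2 (passage 11), MCF7 (passage 13) and normal WI-38 fibroblasts were seeded at […]. Cells were exposed to test compound at 0.5, 1, 10, 20, 50 and 100 μM for 48 h, then incubated with MTT for 4 h. Formazan was dissolved in DMSO and read at 570 nm. Untreated and doxorubicin-treated cells were included. IC50 came from dose–response curves, mean ± SEM of two independent experiments.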

HepG2 cells = assay: MTT anti-proliferative assay, HepG2; type: cell-based, human; details: HepG2, 48 h, read-out: IC50 HepG2
Outline: as §1

caspase 3 = assay: qRT-PCR expression of caspase 3 in HepG2; type: cell-based, human; details: HepG2, 8 h incubation at IC50 concentration, mean ± SEM
txnrd1 = assay: qRT-PCR expression of txnrd1 in HepG2; type: cell-based, human; details: for down-regulation (inhibition) of txnrd1 expression: HepG2, 8 h; for Fold induction from untreated cells Txnrd1: HepG2, 8 h incubation at IC50 concentration, mean ± SEM
cdk1 = assay: qRT-PCR expression of cdk1 in HepG2; type: cell-based, human; details: for inhibition in cdk1 expression: HepG2, 8 h
WI-38 cells = assay: MTT assay, normal fibroblasts WI-38; type: cell-based; details: read-out: IC50 WI-38, WI-38 normal fibroblasts, 48 h, mean ± SEM
[3] = test system: HepG2, MCF7 and WI-38 cells; assay: MTT anti-proliferative assay, cell lines summarised together in text; type: cell-based; details: Homo sapiens
Outline: as §1

[4] = read-out: IC50 against cancer cell lines

| Compound | IC50 (MCF7 cells; Homo sapiens) | IC50 (HepG2 cells; Homo sapiens) | further results |
| --- | --- | --- | --- |
| O=c1[nH]nc(-c2nnc(S)o2)c2ccccc12 [Compound 1, 4-(5-mercapto-1,3,4-oxadiazol-2-yl)phthalazin-1(2H)-one] | 4.9 ± 0.8 µM | 4.5 ± 1.1 µM | elevation in activity of active cleaved caspase 3 compared to untreated cells (cleaved caspase 3): ~7 fold; reduction in MAPK concentration compared to untreated cells [1]: 84%; Fold induction from untreated cells p53 (p53): 3.83 ± 0.11 ^a fold; decrease in Topo II concentration [2]: 84%; Fold induction from untreated cells Caspase 3 (caspase 3): 3.10 ± 0.21 ^a fold; down-regulation (inhibition) of txnrd1 expression (txnrd1): 33%; Fold induction from untreated cells Txnrd1 (txnrd1): 0.67 ± 0.03 fold; inhibition in cdk1 expression (cdk1): ~78%; Fold induction from untreated cells Cdk1 (cdk1; HepG2, 8 h incubation at IC50 concentration, mean ± SEM): 0.22 ± 0.03 ^a fold |
| CCSc1nnc(-c2n[nH]c(=O)c3ccccc23)o1 [Compound 2a, 4-(5-(Ethylthio)-1,3,4-oxadiazol-2-yl)phthalazin-1(2H)-one] | 55.8 ± 4 µM | 61.3 ± 4.2 µM | – |
| O=c1[nH]nc(-c2nnc(SCc3ccccc3)o2)c2ccccc12 [Compound 2b, 4-(5-(Benzylthio)-1,3,4-oxadiazol-2-yl)phthalazin-1(2H)-one] | 68.2 ± 4.4 µM | 58.9 ± 4 µM | – |
| O=C(CSc1nnc(-c2n[nH]c(=O)c3ccccc23)o1)c1ccccc1 [Compound 2c, 4-(5-((2-Oxo-2-phenylethyl)thio)-1,3,4-oxadiazol-2-yl)phthalazin-1(2H)-one] | 57.3 ± 4.2 µM | 66.1 ± 4.5 µM | – |
| O=C(CSc1nnc(-c2n[nH]c(=O)c3ccccc23)o1)c1cccc([N+](=O)[O-])c1 [Compound 2d, 4-(5-((2-(3-Nitrophenyl)-2-oxoethyl)thio)-1,3,4-oxadiazol-2-yl)phthalazin-1(2H)-one] | > 100 µM | > 100 µM | – |
| CC(=O)c1ccc(NC(=O)CSc2nnc(-c3n[nH]c(=O)c4ccccc34)o2)cc1 [Compound 4a, N-(4-Acetylphenyl)-2-((5-(4-oxo-3,4-dihydrophthalazin-1-yl)-1,3,4-oxadiazol-2-yl)thio)acetamide] | 76.2 ± 4.7 µM | 72.6 ± 4.8 µM | – |
| NS(=O)(=O)c1ccc(NC(=O)CSc2nnc(-c3n[nH]c(=O)c4ccccc34)o2)cc1 [Compound 4b, 2-((5-(4-Oxo-3,4-dihydrophthalazin-1-yl)-1,3,4-oxadiazol-2-yl)thio)-N-(4-sulfamoylphenyl)acetamide] | > 100 µM | 83.9 ± 5.2 µM | – |
| Cc1ccc(NC(=O)CSc2nnc(-c3n[nH]c(=O)c4ccccc34)o2)cc1 [Compound 4c, 2-((5-(4-Oxo-3,4-dihydrophthalazin-1-yl)-1,3,4-oxadiazol-2-yl)thio)-N-(p-tolyl)acetamide] | 36.3 ± 3.2 µM | 28.1 ± 2.9 µM | – |
| O=C(CSc1nnc(-c2n[nH]c(=O)c3ccccc23)o1)Nc1ccc(Cl)cc1 [Compound 4d, N-(4-Chlorophenyl)-2-((5-(4-oxo-3,4-dihydrophthalazin-1-yl)-1,3,4-oxadiazol-2-yl)thio)acetamide] | 49.5 ± 3.9 µM | 53.9 ± 3.8 µM | – |
| COc1cccc2c1C(=O)c1c(O)c3c(c(O)c1C2=O)C[C@@](O)(C(=O)CO)C[C@@H]3O[C@H]1C[C@H](N)[C@H](O)[C@H](C)O1 [DOX, Doxorubicin, reference compound] | 4.2 ± 0.2 µM | 4.5 ± 0.3 µM | reduction in MAPK concentration compared to untreated cells [1]: 85%; IC50 ([3]; read-out: IC50 against all cells investigated): 4 to 7 µM; decrease in Topo II concentration [2]: 87%; down-regulation (inhibition) of txnrd1 expression (txnrd1): 56%; inhibition in cdk1 expression (cdk1): ~75% |
| S-(5-(4-Oxo-3,4-dihydrophthalazin-1-yl)-1,3,4-oxadiazol-2-yl)2-(2-isonicotinoylhydrazinyl)ethanethioate [Compound 3] | – | – | IC50 (WI-38 cells): 44.6 ± 4.2 µM; IC50 (MCF7 cells; MTT, mean ± SEM): 40 ± 3.6 µM; IC50 (HepG2 cells; MTT, mean ± SEM): 38.4 ± 3.5 µM |

The next lines start with results.

| IC50 (MCF7 cells; Homo sapiens) | IC50 (HepG2 cells; Homo sapiens) | Compound | further results |
| --- | --- | --- | --- |
| 26.2 ± 2.5 µM | 23.5 ± 2.8 µM | Cc1ccc(NCSc2nnc(-c3nn(CNc4ccc(C)cc4)c(=O)c4ccccc34)o2)cc1 [Compound 7a, 2-((p-Tolylamino)methyl)-4-(5-(((p-tolylamino)methyl)thio)-1,3,4-oxadiazol-2-yl)phthalazin-1(2H)-one] | – |
| 31.3 ± 2.8 µM | 33.3 ± 3.4 µM | O=c1c2ccccc2c(-c2nnc(SCNc3ccc(Cl)cc3)o2)nn1CNc1ccc(Cl)cc1 [Compound 7b, 2-(((4-Chlorophenyl)amino)methyl)-4-(5-((((4-chlorophenyl)amino)methyl)thio)-1,3,4-oxadiazol-2-yl)phthalazin-1(2H)-one] | – |
| 15.4 ± 1.2 µM | 17.2 ± 1.9 µM | O=c1c2ccccc2c(-c2nnc(SCNc3ccccc3Cl)o2)nn1CNc1ccccc1Cl [Compound 7c, 2-(((2-Chlorophenyl)amino)methyl)-4-(5-((((2-chlorophenyl)amino)methyl)thio)-1,3,4-oxadiazol-2-yl)phthalazin-1(2H)-one] | IC50 (WI-38 cells): 23.2 ± 1.2 µM |
| 5.5 ± 0.4 µM | 6.3 ± 0.7 µM | COc1ccc(NCSc2nnc(-c3nn(CNc4ccc(OC)cc4)c(=O)c4ccccc34)o2)cc1 [Compound 7d, 2-(((4-Methoxyphenyl)amino)methyl)-4-(5-((((4-methoxyphenyl)amino)methyl)thio)-1,3,4-oxadiazol-2-yl)phthalazin-1(2H)-one] | IC50 [3, 4]: 5.5 to 15 µM; Fold induction from untreated cells p53 (p53): 2 fold and 2.16 ± 0.12 ^a fold; decrease in Topo II concentration [2]: 31%; Fold induction from untreated cells Caspase 3 (caspase 3): 2 fold and 1.96 ± 0.09 ^a fold; Fold induction from untreated cells Txnrd1 (txnrd1): 1.02 ± 0.16 fold |
| 8.4 ± 0.9 µM | 7 ± 1.5 µM | O=c1c2ccccc2c(-c2nnc(SCNc3ccc([N+](=O)[O-])cc3)o2)nn1CNc1ccc([N+](=O)[O-])cc1 [Compound 7e, 2-(((4-Nitrophenyl)amino)methyl)-4-(5-((((4-nitrophenyl)amino)methyl)thio)-1,3,4-oxadiazol-2-yl)phthalazin-1(2H)-one] | IC50 (WI-38 cells): 21.6 ± 1.8 µM; IC50 [3, 4]: 5.5 to 15 µM; Fold induction from untreated cells p53 (p53): 2 fold and 2.02 ± 0.08 ^a fold; Fold induction from untreated cells Caspase 3 (caspase 3): 2 fold and 2.22 ± 0.14 ^a fold; Fold induction from untreated cells Txnrd1 (txnrd1): 1.11 ± 0.10 fold |
| 20.8 ± 1.9 µM | 21.8 ± 2.3 µM | O=c1c2ccccc2c(-c2nnc(SCNc3cccnc3)o2)nn1CNc1cccnc1 [Compound 7f, 2-((Pyridin-3-ylamino)methyl)-4-(5-(((pyridin-3-ylamino)methyl)thio)-1,3,4-oxadiazol-2-yl)phthalazin-1(2H)-one] | – |
| 45.5 ± 3.8 µM | 42.9 ± 3.7 µM | O=c1[nH]nc(-c2nnc(SCNC3CCCCC3)o2)c2ccccc12 [Compound 7g, 4-(5-(((Cyclohexylamino)methyl)thio)-1,3,4-oxadiazol-2-yl)phthalazin-1(2H)-one] | – |

From PMC9048702 (RSC Advances, 2020)
